From ChEMBL document CHEMBL4041513, “In silico identification, design and synthesis of novel piperazine-based antiviral agents targeting the hepatitis C virus helicase” (Eur J Med Chem, 2017)

Experiments:
[1] = test system: Hepatitis C virus; assay: Antiviral activity against HCV genotype 1b infected in human HuH5.2 cells with persistent I389luc-ubi-neo/NS3-3'/5.1 replicon after 72 hrs by luciferase reporter gene assay; assay type: functional, cell-based, Hepacivirus hominis; details: Huh-5-2, 72 h
Method in brief: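 Huh 5-2 cells carrying the genotype 1b I389luc-ubi-neo/NS3-3'/5.1 replicon were seeded at 6 500 cells/well in Geneticin-free DMEM/10% FCS and left overnight. Compounds from DMSO stocks were added in a four-step 1-to-5 series for the first screen or an eight-step 1-to-2 series for dose-response curves, then 72 h at 37 °C. Luciferase luminescence after lysis, as % of untreated controls, gave EC50; mean of ≥2 experiments.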

[2] = Cytotoxicity against human HuH5.2 cells assessed as reduction in cell viability after 72 hrs by MTS assay; assay type: cell-based, Huh-5-2
Method in brief: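 Huh 5-2 cells carrying the genotype 1b I389luc-ubi-neo/NS3-3'/5.1 replicon were seeded at 6 500 cells/well in medium without Geneticin one day ahead. Compounds (DMSO stock) were added as 1:5 four-step or 1:2 eight-step dilutions for 72 h at 37 °C.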

[3] = Inhibition of HCV NS3 helicase DNA unwinding activity using fluorescent DNA substrate by molecular beacon assay; design: species or system Hepacivirus hominis
Method in brief: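 Molecular beacon unwinding reaction: 25 mM MOPS pH 6.5, 1.25 mM MgCl2, 5% DMSO, 5 µg/ml BSA, 0.01% Tween20, 0.05 mM DTT, 5 nM fluorescent DNA substrate, 12.5 nM NS3h, 1 mM ATP. Duplicate two-fold dilutions spanned 1 mM to 0.78 µM. Data normalised to no-inhibitor and no-enzyme controls; IC50 from variable-slope Hill fit.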

[4] = Selectivity index, ratio of CC50 for human HuH5.2 cells to EC50 for HCV genotype 1b infected in human HuH5.2 cells with persistent I389luc-ubi-neo/NS3-3'/5.1 replicon
[5] = Inhibition of HCV NS3 helicase ATP hydrolysis activity in presence of poly(U) RNA; design: species or system Hepacivirus hominis
Method in brief: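 ATPase run with RNA: 25 mM MOPS pH 6.5, 1.25 mM MgCl2, 15 µM poly(U), 6 nM NS3h, 5 µg/mL BSA, 0.001% Tween 20. Duplicate two-fold compound series from 1 mM to 0.78 µM; normalised to no-inhibitor and no-enzyme controls; IC50 from variable Hill-slope fit. A separate poly(U) titration gave K_RNA, fit assuming unchanged Vmax.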

[6] = Inhibition of DNA oligonucleotide binding to HCV NS3 helicase; design: species or system Hepacivirus hominis
Method in brief: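 Compounds run in duplicate two-fold series from 1 mM to 0.78 µM; normalised to no-inhibitor and no-enzyme controls; IC50 by variable Hill-slope dose-response fit.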

O=C(CCNS(=O)(=O)c1ccc(Cl)cc1)N1CCN(CCCNS(=O)(=O)c2ccc(Cl)cc2)CC1
EC50 [1]: 9.32 µM
EC90 [1]: 25.9 µM
CC50 at 72 h [2]: 69.1 µM
IC50 [3]: > 1000 µM
Ratio CC50/EC50 [4]: 7.4

O=S(=O)(NCCN1CCN(CCNS(=O)(=O)c2ccc(Cl)cc2)CC1)c1ccc(Cl)cc1
EC50 [1]: > 95.9 µM
CC50 at 72 h [2]: > 95.9 µM
IC50 [3]: 250 µM

Cc1ccc2nc(-c3ccc4nc(-c5ccc(N)cc5)sc4c3)sc2c1S(=O)(=O)O
IC50 [3]: 10 µM

O=S(=O)(NCCCN1CCN(CCCNS(=O)(=O)c2cccc3cccnc23)CC1)c1cccc2cccnc12
EC50 [1]: 42.5 µM
EC90 [1]: > 172 µM
CC50 at 72 h [2]: > 172 µM
IC50 [3]: > 1000 µM
Ratio CC50/EC50 [4]: >4

O=C(CCNS(=O)(=O)c1ccc(-c2ccccc2)cc1)N1CCN(CCCNS(=O)(=O)c2ccc(-c3ccccc3)cc2)CC1
EC50 [1]: 3.03 µM
CC50 at 72 h [2]: 66.9 µM
IC50 [3]: > 1000 µM
Ratio CC50/EC50 [4]: 22.1

O=S(=O)(NCCCN1CCN(CCCNS(=O)(=O)c2ccc(-c3ccccc3)cc2)CC1)c1ccc(-c2ccccc2)cc1
EC50 [1]: 1.2 µM
CC50 at 72 h [2]: 4.9 µM
IC50 [3]: 630 µM
Ratio CC50/EC50 [4]: 3.9

O=C(O)C1=CC(=C(c2ccc(O)c(C(=O)O)c2)c2ccc(O)c(C(=O)O)c2)C=CC1=O [AURINTRICARBOXYLIC ACID]
IC50 [3]: 0.3 µM

O=S(=O)(NCCCN1CCN(CCCNS(=O)(=O)c2ccc3ccccc3c2)CC1)c1ccc2ccccc2c1
EC50 [1]: 4.9 µM
CC50 at 72 h [2]: 49.9 µM
IC50 [3]: 460 µM
Ratio CC50/EC50 [4]: 10

CC(C)(C)c1ccc(S(=O)(=O)NCCCN2CCN(CCNS(=O)(=O)c3ccc(C(C)(C)C)cc3)CC2)cc1
EC50 [1]: 1.7 µM
CC50 at 72 h [2]: 5.21 µM
IC50 [3]: 170 µM
Ratio CC50/EC50 [4]: 3.1

O=S(=O)(NCCCN1CCN(CCCNS(=O)(=O)c2ccc(C(F)(F)F)cc2)CC1)c1ccc(Cl)cc1
EC50 [1]: 10.1 µM
EC90 [1]: 33.5 µM
CC50 at 72 h [2]: 63.7 µM
Ratio CC50/EC50 [4]: 6.3

O=S(=O)(NCCCN1CCN(CCCNS(=O)(=O)c2ccc(C(F)(F)F)cc2)CC1)c1ccc(C(F)(F)F)cc1
EC50 [1]: 6.5 µM
CC50 at 72 h [2]: > 162 µM
IC50 [3]: > 1000 µM
Ratio CC50/EC50 [4]: >25

O=S(=O)(NCCN1CCN(CCNS(=O)(=O)c2ccc3ccccc3c2)CC1)c1ccc2ccccc2c1
EC50 [1]: 10.6 µM
CC50 at 72 h [2]: > 90.5 µM
IC50 [3]: 690 µM
Ratio CC50/EC50 [4]: >8.5

O=S(=O)(NCCCN1CCN(CCCNS(=O)(=O)c2ccc(Cl)cc2)CC1)c1ccccc1
EC50 [1]: 19.9 µM
EC90 [1]: > 64 µM
CC50 at 72 h [2]: 81.5 µM
Ratio CC50/EC50 [4]: 4.1

O=S(=O)(NCCCN1CCN(CCCNS(=O)(=O)c2ccccc2)CC1)c1ccccc1
EC50 [1]: 58.3 µM
CC50 at 72 h [2]: > 104 µM
Ratio CC50/EC50 [4]: >1.8

O=S(=O)(NCCCN1CCN(CCCNS(=O)(=O)c2cccc3ccccc23)CC1)c1cccc2ccccc12
EC50 [1]: > 172 µM
EC90 [1]: > 172 µM
CC50 at 72 h [2]: > 172 µM
IC50 [3]: > 1000 µM

CC(C)(C)c1ccc(S(=O)(=O)NCCCN2CCN(CCCNS(=O)(=O)c3ccc(Cl)cc3)CC2)cc1
EC50 [1]: 2.21 µM
EC90 [1]: 4.96 µM
CC50 at 72 h [2]: 8.77 µM
IC50 [3]: 310 µM
Ratio CC50/EC50 [4]: 4

O=C(O)c1ccc(S(=O)(=O)NCCCN2CCN(CCCNS(=O)(=O)c3ccc(C(=O)O)cc3)CC2)cc1
EC50 [1]: > 176 µM
CC50 at 72 h [2]: > 176 µM
IC50 [3]: > 1000 µM

COc1ccc(C(=O)C2=C(O)C(=O)N(c3cnoc3C)C2c2ccc(C(C)(C)C)cc2)cc1OC (centres undefined)
EC50 [1]: 57.2 µM
CC50 at 72 h [2]: > 105 µM
Ratio CC50/EC50 [4]: >1.8

COc1ccc(S(=O)(=O)NCCCN2CCN(CCCNS(=O)(=O)c3ccc(OC)c(OC)c3)CC2)cc1OC
EC50 [1]: 82 µM
EC90 [1]: > 166 µM
CC50 at 72 h [2]: > 166 µM
Ratio CC50/EC50 [4]: >2

O=C(CCNS(=O)(=O)c1ccc(Cl)cc1)N1CCN(C(=O)CCNS(=O)(=O)c2ccc(Cl)cc2)CC1
CC50 at 72 h [2]: > 86.6 µM
IC50 [5]: > 1000 µM
IC50 [3]: > 1000 µM
IC50 [6]: > 1000 µM

O=S(=O)(NCCCN1CCN(CCCNS(=O)(=O)c2cccc(Cl)c2)CC1)c1cccc(Cl)c1
EC50 [1]: 76.9 µM
EC90 [1]: 173 µM
CC50 at 72 h [2]: > 182 µM
Ratio CC50/EC50 [4]: >2.4

O=[N+]([O-])c1ccc(S(=O)(=O)NCCN2CCN(CCNS(=O)(=O)c3ccc([N+](=O)[O-])cc3)CC2)cc1
EC50 [1]: 17.4 µM
CC50 at 72 h [2]: > 184 µM
Ratio CC50/EC50 [4]: >10.6

O=C(CCNS(=O)(=O)c1ccc2ccccc2c1)N1CCN(C(=O)CCNS(=O)(=O)c2ccc3ccccc3c2)CC1
EC50 [1]: 12 µM
CC50 at 72 h [2]: 40.8 µM
Ratio CC50/EC50 [4]: 3.4

CC(C)(C)c1ccc(S(=O)(=O)NCCCN2CCN(CCCNS(=O)(=O)c3ccccc3)CC2)cc1
EC50 [1]: 3.74 µM
CC50 at 72 h [2]: 20.5 µM
Ratio CC50/EC50 [4]: 5.5

Cc1ccc(C(=O)C2=C(O)C(=O)N(Cc3ccco3)C2c2cccc(Cl)c2)o1 (centres undefined)
EC50 [1]: 30.6 µM
CC50 at 72 h [2]: > 126 µM
Ratio CC50/EC50 [4]: >4.1

CC(C)(C)c1ccc(S(=O)(=O)NCCCN2CCN(C(=O)CCNS(=O)(=O)c3ccc(C(C)(C)C)cc3)CC2)cc1
EC50 [1]: 3.84 µM
CC50 at 72 h [2]: 20.8 µM
IC50 [3]: > 1000 µM
Ratio CC50/EC50 [4]: 5.4

Cc1ccc(S(=O)(=O)NCCCN2CCN(CCCNS(=O)(=O)c3ccc(C)cc3)CC2)cc1
EC50 [1]: 19.2 µM
CC50 at 72 h [2]: > 197 µM
Ratio CC50/EC50 [4]: >10.3

O=S(=O)(NCCCN1CCN(CCCNS(=O)(=O)c2ccc(C(F)(F)F)cc2)CC1)c1ccccc1
EC50 [1]: 12.1 µM
CC50 at 72 h [2]: 70.8 µM
Ratio CC50/EC50 [4]: 5.8

CCOC(=O)c1ccc(S(=O)(=O)NCCCN2CCN(CCCNS(=O)(=O)c3ccc(C(=O)OCC)cc3)CC2)cc1
EC50 [1]: 56.2 µM
CC50 at 72 h [2]: > 160 µM
IC50 [3]: > 1000 µM
Ratio CC50/EC50 [4]: >2.8

Cc1ccc2nc(N3C(=O)C(O)=C(C(=O)c4cc5ccccc5o4)C3c3cccc(O)c3)sc2c1 (centres undefined)
EC50 [1]: 35.8 µM
CC50 at 72 h [2]: > 104 µM
Ratio CC50/EC50 [4]: >2.8

O=S(=O)(NCCCCN1CCN(CCCCNS(=O)(=O)c2ccc(Cl)cc2)CC1)c1ccc(Cl)cc1
EC50 [1]: 66.7 µM
EC90 [1]: 164 µM
CC50 at 72 h [2]: > 173 µM
IC50 [3]: 790 µM
Ratio CC50/EC50 [4]: >2.5

CC(C)(C)c1ccc(S(=O)(=O)NCCCN2CCN(CCCNS(=O)(=O)c3ccc(C(F)(F)F)cc3)CC2)cc1
EC50 [1]: 6.62 µM
EC90 [1]: 13.8 µM
CC50 at 72 h [2]: 28.7 µM
IC50 [3]: > 1000 µM
Ratio CC50/EC50 [4]: 4.3

Cc1ccc2nc(N3C(=O)C(O)=C(C(=O)c4cc5ccccc5o4)C3c3cccc(Oc4ccccc4)c3)sc2c1 (centres undefined)
EC50 [1]: 41.8 µM
EC90 [1]: > 89.5 µM
CC50 at 72 h [2]: > 89.5 µM
Ratio CC50/EC50 [4]: >2.1

O=S(=O)(NCCCN1CCN(CCCNS(=O)(=O)c2ccc(-c3ccccc3)cc2)CC1)c1ccccc1
EC50 [1]: 4 µM
CC50 at 72 h [2]: 14 µM
IC50 [3]: > 1000 µM
Ratio CC50/EC50 [4]: 3.5
